Columns and labels:
[1] = biological target: T1, Steroid 17-alpha-hydroxylase/17,20 lyase (Homo sapiens, UniProt P05093); test: In vitro cytochrome P450 17A1 inhibition was assayed using the rapid acetic acid releasing assay (AARA), utilizing intact P450c17-expressing Escherichia coli or P450c17-LNCaP cells as the enzyme source.
T1 sequence (P05093 whole entry): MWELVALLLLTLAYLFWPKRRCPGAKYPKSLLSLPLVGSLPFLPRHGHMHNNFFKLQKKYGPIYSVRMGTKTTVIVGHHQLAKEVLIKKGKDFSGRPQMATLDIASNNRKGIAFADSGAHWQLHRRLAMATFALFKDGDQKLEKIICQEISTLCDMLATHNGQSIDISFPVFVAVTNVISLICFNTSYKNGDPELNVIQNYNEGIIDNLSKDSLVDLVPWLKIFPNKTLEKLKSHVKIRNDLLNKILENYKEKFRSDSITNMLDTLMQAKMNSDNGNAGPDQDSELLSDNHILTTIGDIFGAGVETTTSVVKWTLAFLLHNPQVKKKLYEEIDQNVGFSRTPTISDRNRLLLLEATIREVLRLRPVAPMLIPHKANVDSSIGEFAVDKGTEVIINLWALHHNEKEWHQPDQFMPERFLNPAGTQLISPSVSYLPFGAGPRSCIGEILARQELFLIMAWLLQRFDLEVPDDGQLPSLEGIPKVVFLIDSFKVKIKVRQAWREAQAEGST
In short: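 Enzyme source was intact E. coli expressing P450c17 or P450c17-LNCaP cells. Substrate was [21-3H]-17α-hydroxypregnenolone, and CYP17 activity was read as tritiated acetic acid released by C-21 side-chain cleavage. Each compound was tested at five or more concentrations, in triplicate. IC50 was taken directly from plots of % inhibition versus concentration and reported as the mean of triplicate experiments.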

[2] = biological target: T1, Steroid 17-alpha-hydroxylase/17,20 lyase
[3] = biological target: T1, Steroid 17-alpha-hydroxylase/17,20 lyase; test: In vitro Cytochrome P450 17A1 inhibition in rapid acetic acid releasing assay (AARA) using intact P450c17-expressing Escherichia coli or P450c17-LNCaP cells as the enzyme source at 1 mM
In short: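 Acetic acid releasing assay using intact P450c17-expressing E. coli or P450c17-LNCaP cells with [21-3H]-17α-hydroxypregnenolone as substrate. Activity was read as tritiated acetic acid formed from C-21 side-chain cleavage. Percent inhibition was recorded at a single inhibitor concentration of 1 mM.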

## C[C@]12CC[C@@H](O)CC1=CC[C@@H]1[C@@H]2CC[C@]2(C)C(=C/C=N/O)CC[C@@H]12
[1]
  IC50: 320 nM

## C/C(=N/O)[C@@]1(O)CC[C@H]2[C@@H]3CC=C4C[C@@H](O)CC[C@]4(C)[C@H]3CC[C@@]21C
[1]
  IC50: 12000 nM

## C[C@]12CC[C@H](O)CC1=CCC1C2CC[C@]2(C)C(n3nccn3)=CCC12 (some centres undefined)
[1]
  IC50: 3700 nM

## C[C@]12CCC(=O)C=C1CCC1C2CC[C@]2(C)C(c3ccno3)=CCC12 (some centres undefined)
[1]
  IC50: 1000 nM

## C[C@]12CCC(=O)C=C1CCC1C2CC[C@]2(C)C(n3ccnn3)=CCC12 (some centres undefined)
[1]
  IC50: 387 nM

## C[C@]12CC[C@H](O)CC1=CCC1C2CC[C@]2(C)C(n3ccnn3)=CCC12 (some centres undefined)
[1]
  IC50: 377 nM

## C[C@]12CCC(=O)C=C1CCC1C2CC[C@]2(C)C(n3cnc4ccccc43)=CCC12 (some centres undefined)
[1]
  IC50: 915 nM

## c1ccc(-c2ccc(C(c3ccccc3)n3ccnc3)cc2)cc1 (centres undefined) [BIFONAZOLE]
[2]
  Ki: 56.5 nM

## C[C@]12CC[C@H](O)CC1=CCC1C2CC[C@]2(C)C(n3cnnn3)=CCC12 (some centres undefined)
[1]
  IC50: 2600 nM

## CC(CCC(=O)OC1CC2CC=CC1C2)[C@H]1CCC2C3CC=C4C[C@@H](O)CC[C@]4(C)C3CCC21 (some centres undefined)
[1]
  IC50: 617 nM

## Clc1ccc(COC(Cn2ccnc2)c2ccc(Cl)cc2Cl)cc1 (centres undefined) [ECONAZOLE]
[2]
  Ki: 325 nM

## C[C@]12CC[C@H](O)CC1=CCC1C2CC[C@]2(C)/C(=N/NC(N)=O)CCC12 (some centres undefined) [NRB 03731]
[1]
  IC50: 178 nM

## C[C@]12CC[C@H](O)CC1=CCC1C2CC[C@]2(C)C(c3cncnc3)=CCC12 (some centres undefined)
[1]
  IC50: 500 nM

## C[C@]12CC[C@H](O)CC1=CC[C@@H]1[C@@H]2CC[C@]2(C)C(c3cccnc3)=CC[C@@H]12 [ABIRATERONE]
[1]
  IC50: 800 nM

## C[C@]12CCC(=O)C=C1CCC1C2CC[C@]2(C)C(n3ccnc3)=CCC12 (some centres undefined)
[1]
  IC50: 150 nM

## CC(=O)O[C@H]1CCC2C3C=CC4=CC(=O)C=C[C@]4(C)C3CC[C@@]21C (some centres undefined)
[1]
  IC50: 660 nM

## C/C(=N/O)C1=CC=C2[C@@H]3CCC4=CC(=O)CC[C@]4(C)[C@H]3CC[C@]12C
[1]
  IC50: 1700 nM

## C[C@]12CCC3C(CC=C4C[C@@H](O)CC[C@@]43C)C1C/C(=N\O)C2 (some centres undefined)
[1]
  IC50: 628 nM

## C[C@]12CC[C@H](O)CC1=CCC1C2CC[C@]2(C)C(n3ncnn3)=CCC12 (some centres undefined)
[1]
  IC50: 1400 nM

## Clc1ccc(COC(Cn2ccnc2)c2ccc(Cl)cc2Cl)c(Cl)c1 (centres undefined) [MICONAZOLE]
[2]
  Ki: 243 nM

## Clc1ccc(C(Cn2ccnc2)OCc2ccsc2Cl)c(Cl)c1 (centres undefined) [TIOCONAZOLE]
[2]
  Ki: 505 nM

## C=C1C[C@@]2(C)C(=CC1=O)CCC1C2CC[C@@]2(C)C1CC[C@]2(C)OC(C)=O (some centres undefined)
[1]
  IC50: 562 nM

## C[C@]12CC[C@H](O)CC1=CCC1C2CC[C@]2(C)C(=N/N)/C(=N/O)CC12 (some centres undefined)
[1]
  IC50: 5900 nM

## CCC(=O)O[C@H]1CC[C@H]2[C@@H]3CCC4=CC(=O)CC[C@]4(C)[C@H]3CC[C@]12C [TESTOSTERONE PROPIONATE]
[1]
  IC50: 56 nM

## C[C@]12CCC(=O)C=C1CCC1C2CC[C@]2(C)C(n3cncn3)=CCC12 (some centres undefined)
[1]
  IC50: 1200 nM

## C[C@]12CC[C@H](O)CC1=CCC1C2CC[C@@]2(C)C1CC[C@H]2c1ccncn1 (some centres undefined)
[1]
  IC50: 225 nM

## CS(=O)(=O)Nc1cc(Cc2cc(NS(C)(=O)=O)cc(C(F)(F)F)c2)cc(C(F)(F)F)c1
[3]
  inhibition at 1000 µM: ~25%

## C[C@]12CCC3C(CC=C4C[C@@H](O)CC[C@@]43C)C1CCC2C/C=N/O (some centres undefined)
[1]
  IC50: 450 nM

## C[C@]12CC[C@H](O)CC1=CCC1C2CC[C@]2(C)C(n3cncn3)=CCC12 (some centres undefined)
[1]
  IC50: 800 nM
